Assay results: ChEMBL document CHEMBL1143012, “Synthesis and pharmacological in vitro and in vivo evaluations of novel triazole derivatives as ligands of the ghrelin receptor. 1” (J Med Chem, 2007)

Assays:
[1] = biological target: T1, Growth hormone secretagogue receptor type 1 (Homo sapiens, UniProt Q92847); assay: Displacement of [125I-His9]ghrelin from human GHS1a receptor expressed in LLC PK1 cells; type: cell-based
Method in brief: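 Membranes from LLC PK-1 cells transiently electroporated with hGHS-R1a (harvested about 48 h), 10 µg protein, incubated 60 min at 25 °C with 60 pM 125I-His9-ghrelin in Tris pH 7.3/MgCl2/EDTA/bacitracin buffer. Filtered, washed, gamma counted; nonspecific binding with 10 µM ghrelin. Triplicates, at least three experiments.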

[2] = biological target: T1, Growth hormone secretagogue receptor type 1; assay: Agonist activity at human GHS1a receptor expressed in CHO cells assessed as induction of intracellular calcium mobilization; type: functional, cell-based
Method in brief: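 CHO cells transiently expressing hGHS-R1a via electroporation, Fluo-4AM loaded (1 µM, 1 h, 37 °C), calcium fluorescence read 60 s at ex 485/em 525 nm. EC50 from agonist dose-response curves, response as percentage of maximal signal from 10 µM ghrelin; triplicates, means of at least three experiments.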

[3] = biological target: T1, Growth hormone secretagogue receptor type 1; assay: Activity at human GHS1a receptor expressed in CHO cells assessed as intracellular calcium mobilization relative to 0.1 uM ghrelin; type: functional, cell-based
Rattus norvegicus [4] = assay: Stimulation of cumulative food intake per 100 g body weight in Sprague-Dawley rat at 160 ug/kg, sc at 6 hrs; type: functional
Method in brief: (§1)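 Male Sprague-Dawley rats (125-150 g), singly housed and trained, given compound sc alone (cumulative food intake as g/100 g body weight, weighed hourly to 6 h); percentage variation calculated as (compound minus hexarelin 80 µg/kg intake)/hexarelin intake at 6 h. Mean ± SEM, ANOVA with Dunnett's test.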

Rattus norvegicus [5] = assay: Stimulation of cumulative food intake in Sprague-Dawley rat at 160 ug/kg, sc at 6 hrs relative to 80 ug/kg hexarelin; type: functional; method in brief: as §1

T1 sequence (Q92847 whole entry): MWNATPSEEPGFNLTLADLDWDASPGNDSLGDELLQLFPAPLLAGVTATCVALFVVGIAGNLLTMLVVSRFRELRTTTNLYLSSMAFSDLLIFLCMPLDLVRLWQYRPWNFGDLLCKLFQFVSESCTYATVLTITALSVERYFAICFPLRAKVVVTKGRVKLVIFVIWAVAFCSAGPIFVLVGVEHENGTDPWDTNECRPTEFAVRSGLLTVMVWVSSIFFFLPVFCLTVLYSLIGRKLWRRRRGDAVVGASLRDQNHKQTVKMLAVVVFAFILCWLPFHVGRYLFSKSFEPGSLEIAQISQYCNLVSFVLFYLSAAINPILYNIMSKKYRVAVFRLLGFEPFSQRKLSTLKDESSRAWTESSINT

Row | SMILES | IC50 [1] [nM] | Activity ([2]; filed as partial agonist) | Activity [3] [%] | EC50 [2] [nM] | Activity ([2]; filed as agonist) | Activity (Rattus norvegicus [4]) [g] | Activity (Rattus norvegicus [5]) [%]
1 | CCCCCCn1c(CCc2c[nH]c3ccccc23)nnc1[C@@H](Cc1c[nH]c2ccccc12)NC(=O)C(C)(C)N | 195 | Partial agonist | 62 |  |  |  | 
2 | CC(C)(N)C(=O)N[C@H](Cc1c[nH]c2ccccc12)c1nnc(CCc2c[nH]c3ccccc23)n1Cc1ccc(F)cc1 |  |  | 59 | 210 |  |  | 
3 | CC(C)(N)C(=O)N[C@H](Cc1c[nH]c2ccccc12)c1nnc(Cc2ccccc2)n1Cc1ccc(Cl)c(Cl)c1 | 520 | Partial agonist | 64 |  |  |  | 
4 | Cn1c(CCc2c[nH]c3ccccc23)nnc1[C@@H](Cc1c[nH]c2ccccc12)NC(=O)C(C)(C)N | 580 |  |  |  |  |  | 
5 | CCCCCCn1c(Cc2ccccc2)nnc1[C@@H](Cc1c[nH]c2ccccc12)NC(=O)C(C)(C)N | 470 | Partial agonist | 67 |  |  |  | 
6 | CC(C)(N)C(=O)N[C@H](Cc1c[nH]c2ccccc12)c1nnc(Cc2ccccc2)n1Cc1ccccc1 | 500 | Partial agonist | 44 |  |  |  | 
7 | COc1cc(Cn2c(CCc3c[nH]c4ccccc34)nnc2[C@@H](Cc2c[nH]c3ccccc23)NC(=O)C(C)(C)N)cc(OC)c1 | 150 | Partial agonist | 22 |  |  |  | 
8 | CC(C)(N)C(=O)N[C@H](Cc1c[nH]c2ccccc12)c1nnc(Cc2ccccc2)n1CCc1c[nH]c2ccccc12 | 700 |  | 95 |  | Agonist |  | 
9 | CC(C)(N)C(=O)N[C@H](Cc1c[nH]c2ccccc12)c1nnc(CCc2c[nH]c3ccccc23)n1Cc1ccccc1 | 15 |  |  | 64 |  | 0.02 | -4
10 | Cn1c(Cc2c[nH]c3ccccc23)nnc1[C@@H](Cc1c[nH]c2ccccc12)NC(=O)C(C)(C)N | 1700 |  |  |  |  |  | 
11 | CC(C)(N)C(=O)N[C@H](Cc1c[nH]c2ccccc12)c1nnc(CCc2c[nH]c3ccccc23)n1Cc1cccc2ccccc12 |  | Partial agonist | 54 |  |  |  | 
12 | CC(C)(N)C(=O)N[C@H](Cc1c[nH]c2ccccc12)c1nnc(Cc2ccccc2)n1Cc1cccc2ccccc12 |  | Partial agonist | 78 |  |  |  | 
13 | CC(C)(N)C(=O)N[C@H](Cc1c[nH]c2ccccc12)c1nncn1CCc1c[nH]c2ccccc12 | 850 |  |  |  |  |  | 
14 | CCCCCCn1c(CCCc2c[nH]c3ccccc23)nnc1[C@@H](Cc1c[nH]c2ccccc12)NC(=O)C(C)(C)N |  | Partial agonist | 32 |  |  |  | 
15 | CC(C)(N)C(=O)N[C@H](Cc1c[nH]c2ccccc12)c1nnc(CCCc2c[nH]c3ccccc23)n1Cc1ccc(Br)cc1 |  | Partial agonist | 25 |  |  |  | 
16 | CC(C)(N)C(=O)N[C@H](Cc1c[nH]c2ccccc12)c1nnc(Cc2ccccc2)n1Cc1ccccn1 | > 1000 | Partial agonist | 78 |  |  |  | 
17 | COc1ccc(Cn2c(Cc3c[nH]c4ccccc34)nnc2[C@@H](Cc2c[nH]c3ccccc23)NC(=O)C(C)(C)N)c(OC)c1 | 1000 |  |  |  |  |  | 
18 | CC(C)(N)C(=O)N[C@H](Cc1c[nH]c2ccccc12)c1nnc(Cc2ccccc2)n1CC(c1ccccc1)c1ccccc1 | > 1000 | Partial agonist | 60 |  |  |  | 
19 | COc1cc(Cn2c(Cc3ccccc3)nnc2[C@@H](Cc2c[nH]c3ccccc23)NC(=O)C(C)(C)N)cc(OC)c1 | 110 | Partial agonist | 29 |  |  |  | 
20 | COc1ccc(Cn2c(CCCc3c[nH]c4ccccc34)nnc2[C@@H](Cc2c[nH]c3ccccc23)NC(=O)C(C)(C)N)c(OC)c1 | 750 | Partial agonist | 27 |  |  |  | 
21 | CC(C)(N)C(=O)N[C@H](Cc1c[nH]c2ccccc12)c1nnc(Cc2c[nH]c3ccccc23)[nH]1 | 2200 |  |  |  |  |  | 
22 | CC(C)(N)C(=O)N[C@H](Cc1c[nH]c2ccccc12)c1nnc(CCCc2c[nH]c3ccccc23)n1Cc1cccc2ccccc12 | 140 | Partial agonist | 62 |  |  |  | 
23 | CC(C)(N)C(=O)N[C@H](Cc1c[nH]c2ccccc12)c1nnc(CCc2c[nH]c3ccccc23)n1Cc1ccc(Br)cc1 | 100 | Partial agonist | 27 |  |  |  | 
24 | CC(C)(N)C(=O)N[C@H](Cc1c[nH]c2ccccc12)c1nnc(CCc2c[nH]c3ccccc23)n1-c1ccccc1 |  |  | 91 | 41 |  |  | 
25 | CC(C)(N)C(=O)N[C@H](Cc1c[nH]c2ccccc12)c1nnc(CCc2c[nH]c3ccccc23)n1CC(c1ccccc1)c1ccccc1 | 640 | Partial agonist | 62 |  |  |  | 

The next lines start with results.

Row | IC50 [1] [nM] | Activity ([2]; filed as partial agonist) | Activity [3] [%] | EC50 [2] [nM] | Activity ([2]; filed as agonist) | SMILES | Activity (Rattus norvegicus [4]) [g] | Activity (Rattus norvegicus [5]) [%]
26 | 140 | Partial agonist | 19 |  |  | Cc1ccc(Cn2c(CCc3ccccc3)nnc2[C@@H](Cc2c[nH]c3ccccc23)NC(=O)C(C)(C)N)cc1 |  | 
27 |  | Partial agonist | 60 |  |  | CC(C)(N)C(=O)N[C@H](Cc1c[nH]c2ccccc12)c1nnc(Cc2ccccc2)n1Cc1ccc(F)cc1 |  | 
28 |  |  | 69 | 630 |  | Cc1ccc(Cn2c(CCc3c[nH]c4ccccc34)nnc2[C@@H](Cc2c[nH]c3ccccc23)NC(=O)C(C)(C)N)cc1 | 0.3 | -49
29 |  |  | 26 | 11 |  | CCc1ccc(Cn2c(CCc3ccccc3)nnc2[C@@H](Cc2c[nH]c3ccccc23)NC(=O)C(C)(C)N)cc1 |  | 
30 | > 1000 | Partial agonist | 85 |  |  | CC(C)(N)C(=O)N[C@H](Cc1c[nH]c2ccccc12)c1nnc(Cc2ccccc2)n1CCc1ccccc1 |  | 
31 |  |  | 63 | 4 |  | COc1cccc(Cn2c(CCc3c[nH]c4ccccc34)nnc2[C@@H](Cc2c[nH]c3ccccc23)NC(=O)C(C)(C)N)c1 |  | 
32 | 310 | Partial agonist | 63 |  |  | CC(C)(N)C(=O)N[C@H](Cc1c[nH]c2ccccc12)c1nnc(CCc2ccccc2)n1CCc1ccccc1 |  | 
33 | 640 | Partial agonist | 53 |  |  | CC(C)(N)C(=O)N[C@H](Cc1c[nH]c2ccccc12)c1nnc(CCc2ccccc2)n1Cc1ccc(Cl)c(Cl)c1 |  | 
34 | 440 | Partial agonist | 16 |  |  | CC(C)(N)C(=O)N[C@H](Cc1c[nH]c2ccccc12)c1nnc(Cc2ccccc2)n1Cc1ccc(Br)cc1 |  | 
35 | 840 | Partial agonist | 28 |  |  | Cc1ccc(Cn2c(Cc3ccccc3)nnc2[C@@H](Cc2c[nH]c3ccccc23)NC(=O)C(C)(C)N)cc1 |  | 
36 | 300 | Partial agonist | 88 |  |  | CC(C)(N)C(=O)N[C@H](Cc1c[nH]c2ccccc12)c1nnc(Cc2c[nH]c3ccccc23)n1CCc1ccccc1 |  | 
37 | > 1000 | Partial agonist | 59 |  |  | CC(C)(N)C(=O)N[C@H](Cc1c[nH]c2ccccc12)c1nnc(CCc2ccccc2)n1Cc1ccccn1 |  | 
38 |  |  | 82 | 45 |  | COc1cccc(Cn2c(CCc3ccccc3)nnc2[C@@H](Cc2c[nH]c3ccccc23)NC(=O)C(C)(C)N)c1 | 0.01 | -37
39 | 22 |  | 66 | 18 |  | COc1cccc(Cn2c(CCCc3c[nH]c4ccccc34)nnc2[C@@H](Cc2c[nH]c3ccccc23)NC(=O)C(C)(C)N)c1 |  | 
40 | > 1000 |  | 10 |  |  | CC(C)(N)C(=O)N[C@H](Cc1c[nH]c2ccccc12)c1nnc(CCc2ccccc2)n1Cc1ccc([N+](=O)[O-])cc1 |  | 
41 | 550 | Partial agonist | 82 |  |  | COc1ccc(CCn2c(CCc3ccccc3)nnc2[C@@H](Cc2c[nH]c3ccccc23)NC(=O)C(C)(C)N)cc1 |  | 
42 |  |  | 80 | 98 |  | COc1ccccc1Cn1c(CCc2ccccc2)nnc1[C@@H](Cc1c[nH]c2ccccc12)NC(=O)C(C)(C)N | 0.29 | -57
43 | 420 |  | 97 | 23 |  | CC(C)(N)C(=O)N[C@H](Cc1c[nH]c2ccccc12)c1nnc(CCc2ccccc2)n1Cc1ccco1 |  | 
44 |  | Partial agonist | 50 |  |  | COc1cccc(Cn2c(Cc3ccccc3)nnc2[C@@H](Cc2c[nH]c3ccccc23)NC(=O)C(C)(C)N)c1 |  | 
45 | 80 | Partial agonist | 25 |  |  | CC(C)(N)C(=O)N[C@H](Cc1c[nH]c2ccccc12)c1nnc(CCc2c[nH]c3ccccc23)n1CCc1ccccc1 |  | 
46 | 400 | Partial agonist | 20 |  |  | CC(C)(N)C(=O)N[C@H](Cc1c[nH]c2ccccc12)c1nnc(CCc2ccccc2)n1Cc1ccc(F)cc1 |  | 
47 | 130 | Partial agonist | 40 |  |  | CC(C)(N)C(=O)N[C@H](Cc1c[nH]c2ccccc12)c1nnc(CCc2ccccc2)n1Cc1cccc2ccccc12 |  | 
48 |  |  | 0 |  |  | COc1ccc(Cn2c(CCc3c[nH]c4ccccc34)nnc2[C@@H](Cc2c[nH]c3ccccc23)NC(=O)C(C)(C)N)cc1 | 0.06 | -31
49 | 570 |  | 91 |  | Agonist | CC(C)(N)C(=O)N[C@H](Cc1c[nH]c2ccccc12)c1nnc(CCc2ccccc2)n1Cc1cccs1 |  | 
